Assay results reported in ChEMBL document CHEMBL4422663, “Suppression of Tumor Growth and Metastases by Targeted Intervention in Urokinase Activity with Cyclic Peptides” (J Med Chem, 2019).
Activity calls are given as the source filed them. The calls are words filed in the database; no cut-off is given here. Positions of bridges follow the written chain, without caps; N, C: chain ends. Residues, ends and D or L forms follow the SMILES beside them.

Assays:
CT26 [1] = experiment: Antimetastatic activity against GFP-fused mouse CT26 cells allografted in Balb/c mouse assessed as reduction in tumor nodule numbers at 11.3 mg/kg, ip administered daily for 15 days by fluorescence-based assay; format: functional; conditions: 360 h
In short: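 Lung metastasis model: male Balb/c mice (~20 g, 6/group) given 10^6 GFP-CT-26 cells i.v. with peptide or saline, daily i.p. dosing Day 1–15, sacrificed Day 16. Surface tumor nodules on pleural surfaces counted per lung after soaking in formaldehyde.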

[2] = target: T1, Urokinase-type plasminogen activator (Mus musculus, UniProt P06869); experiment: Inhibition of uPA in presence of 75% mouse […] measured immediately
T1 sequence (P06869 21-178 limits assumed): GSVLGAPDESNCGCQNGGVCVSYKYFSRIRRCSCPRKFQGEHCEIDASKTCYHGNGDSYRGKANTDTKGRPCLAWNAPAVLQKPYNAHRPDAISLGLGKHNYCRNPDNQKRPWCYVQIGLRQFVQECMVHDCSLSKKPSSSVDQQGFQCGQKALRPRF
T1 sequence (P06869 180-433 limits assumed): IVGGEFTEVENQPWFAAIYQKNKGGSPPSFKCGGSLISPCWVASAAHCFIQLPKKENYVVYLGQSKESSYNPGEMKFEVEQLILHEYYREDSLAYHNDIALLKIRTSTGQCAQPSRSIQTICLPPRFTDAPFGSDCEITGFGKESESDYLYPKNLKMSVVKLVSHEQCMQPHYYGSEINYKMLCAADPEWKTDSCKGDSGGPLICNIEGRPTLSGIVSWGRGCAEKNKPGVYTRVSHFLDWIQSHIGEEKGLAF
In short: (§1)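 Peptide was preincubated in 75% murine plasma for 0–24 h (sampled at 0, 2, 8 and 24 h). Residual uPA-inhibitory activity was then measured and expressed as IC50.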

CT26 [3] = experiment: Antimetastatic activity against GFP-fused mouse CT26 cells allografted in Balb/c mouse assessed as reduction in relative fluorescence at 11.3 mg/kg, ip administered daily for 15 days by fluorescence-based assay; format: functional; conditions: 360 h
In short: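 Lung metastasis model: male Balb/c mice (~20 g, 6/group) given 10^6 GFP-CT-26 cells i.v. with peptide or saline, daily i.p. dosing Day 1–15, sacrificed Day 16. Resected lungs imaged for GFP with 488 nm excitation, emission 520; signal collected over 20×20 mm2 per lung; non-implanted normal group used for background subtraction.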

Plasma kallikrein = Plasma kallikrein (Mus musculus, UniProt P26262); experiment: Inhibition of mouse plasma kallikrein preincubated for 15 mins followed by chromogenic substrate addition
Chain of Plasma kallikrein (P26262 20-390 limits assumed): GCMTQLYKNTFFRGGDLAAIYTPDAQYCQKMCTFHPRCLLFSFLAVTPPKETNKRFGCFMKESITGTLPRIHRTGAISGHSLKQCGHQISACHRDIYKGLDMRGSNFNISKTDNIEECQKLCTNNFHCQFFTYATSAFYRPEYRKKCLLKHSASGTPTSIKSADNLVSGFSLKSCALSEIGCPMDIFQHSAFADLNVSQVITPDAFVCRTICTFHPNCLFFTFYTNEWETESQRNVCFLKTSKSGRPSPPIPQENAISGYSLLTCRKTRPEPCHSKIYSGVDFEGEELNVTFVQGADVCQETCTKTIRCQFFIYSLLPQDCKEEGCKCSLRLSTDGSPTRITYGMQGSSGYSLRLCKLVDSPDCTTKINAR
Chain of Plasma kallikrein (P26262 391-638 limits assumed): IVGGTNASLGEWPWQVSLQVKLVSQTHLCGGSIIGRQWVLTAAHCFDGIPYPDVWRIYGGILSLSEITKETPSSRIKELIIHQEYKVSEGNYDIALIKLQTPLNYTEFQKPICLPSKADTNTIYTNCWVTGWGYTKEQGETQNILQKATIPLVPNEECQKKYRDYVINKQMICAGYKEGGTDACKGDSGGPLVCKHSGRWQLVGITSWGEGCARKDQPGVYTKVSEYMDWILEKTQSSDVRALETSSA

[4] = Stability in 75% mouse plasma assessed as protease-mediated compound degradation measured within 8 hrs; format: ADME, cell-free; in short: as §1
[5] = target: T1, Urokinase-type plasminogen activator; experiment: Binding affinity to mouse uPA expressed in HEK2936E cells by ITC assay
[6] = target: Vitamin K-dependent protein C (Homo sapiens, UniProt P04070); experiment: Inhibition of human activated protein C preincubated for 15 mins followed by chromogenic substrate addition
Chain of Vitamin K-dependent protein C (P04070 43-197 limits assumed): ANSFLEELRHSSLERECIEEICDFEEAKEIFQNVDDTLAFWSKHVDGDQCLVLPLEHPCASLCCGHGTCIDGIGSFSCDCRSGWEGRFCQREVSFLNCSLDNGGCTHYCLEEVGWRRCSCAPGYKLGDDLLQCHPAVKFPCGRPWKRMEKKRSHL
Chain of Vitamin K-dependent protein C (P04070 212-461 limits assumed): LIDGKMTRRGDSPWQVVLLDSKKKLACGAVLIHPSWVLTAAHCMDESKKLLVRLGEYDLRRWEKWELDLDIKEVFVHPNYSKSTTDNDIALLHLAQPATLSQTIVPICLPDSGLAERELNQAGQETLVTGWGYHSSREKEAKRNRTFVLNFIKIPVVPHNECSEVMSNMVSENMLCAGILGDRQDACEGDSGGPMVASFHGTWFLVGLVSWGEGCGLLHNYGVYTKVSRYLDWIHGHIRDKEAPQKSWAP

CT26 [7] = experiment: Antimetastatic activity against GFP-fused mouse CT26 cells allografted in Balb/c mouse assessed as reduction in relative fluorescence at 1.13 mg/kg, ip administered daily for 15 days by fluorescence-based assay; format: functional, organism-based
In short: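 After iv GFP-CT-26 implantation (10^6 cells) in male Balb/c and daily ip dosing Days 1–15, lungs were removed on Day 16. Whole-lung GFP was imaged with 488 nm excitation (em 520) and quantified over a 20×20 mm2 area per lung. Non-implanted lungs served as background.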

[8] = target: T1, Urokinase-type plasminogen activator; experiment: Inhibition of mouse uPA serine protease domain preincubated for 15 mins followed by chromogenic substrate addition
[9] = target: Urokinase-type plasminogen activator (Mus musculus) (UniProt P06869); experiment: Inhibition of the intrinsic peri-cellular uPA in mouse CT26 cells assessed as reduction in cell migration at 30 to 100 uM measured every hour by wound healing assay relative to control; format: cell-based
Chain of Urokinase-type plasminogen activator (Mus musculus) (P06869 21-178 limits assumed): as the sequence (P06869 21-178 limits assumed) above
Chain of Urokinase-type plasminogen activator (Mus musculus) (P06869 180-433 limits assumed): as the sequence (P06869 180-433 limits assumed) above

[10] = target: Urokinase-type plasminogen activator (Homo sapiens, UniProt P00749); experiment: Inhibition of human uPA preincubated for 15 mins followed by chromogenic substrate addition
CT26 [11] = experiment: Antimetastatic activity against GFP-fused mouse CT26 cells allografted in Balb/c mouse assessed as reduction genomic DNA of metastatic cells at 11.3 mg/kg, ip administered daily for 15 days by qPCR analysis; format: functional; conditions: 360 h
In short: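 Male Balb/c mice (~20 g, 6/group) given 10^6 GFP-CT-26 cells i.v. in 200 µl mixed with peptide or saline, then daily i.p. peptide Day 1–15; sacrificed Day 16. Lung total DNA isolated after homogenization; 200 ng per SYBR Green qPCR, quantified against standard curve of CT-26 DNA spiked into normal lung DNA (0.135%-100%).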

[12] = Inhibition of mouse trypsin preincubated for 15 mins followed by chromogenic substrate addition
[13] = target: Tissue-type plasminogen activator (Homo sapiens, UniProt P00750); experiment: Inhibition of human tissue-type plasminogen activator preincubated for 15 mins followed by chromogenic substrate addition
Chain of Tissue-type plasminogen activator (P00750 whole entry, the tested form may be a part): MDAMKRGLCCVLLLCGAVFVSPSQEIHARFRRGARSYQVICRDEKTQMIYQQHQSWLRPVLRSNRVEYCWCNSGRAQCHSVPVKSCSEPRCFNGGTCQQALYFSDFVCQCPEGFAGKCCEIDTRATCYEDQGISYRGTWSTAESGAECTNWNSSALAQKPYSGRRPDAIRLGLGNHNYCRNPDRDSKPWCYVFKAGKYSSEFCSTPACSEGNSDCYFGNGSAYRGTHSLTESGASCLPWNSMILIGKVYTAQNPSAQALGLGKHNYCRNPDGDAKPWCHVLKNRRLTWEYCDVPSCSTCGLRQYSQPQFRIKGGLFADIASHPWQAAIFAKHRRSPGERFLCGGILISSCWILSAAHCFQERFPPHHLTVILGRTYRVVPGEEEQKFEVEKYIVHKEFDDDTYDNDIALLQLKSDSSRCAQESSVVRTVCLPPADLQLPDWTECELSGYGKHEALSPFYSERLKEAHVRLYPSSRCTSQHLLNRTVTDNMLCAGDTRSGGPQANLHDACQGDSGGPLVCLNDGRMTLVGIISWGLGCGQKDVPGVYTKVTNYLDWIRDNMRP

CT26 [14] = experiment: Antimetastatic activity against GFP-fused mouse CT26 cells allografted in Balb/c mouse assessed as reduction in hyperplastic weights at 11.3 mg/kg, ip administered daily for 15 days by fluorescence-based assay; format: functional; conditions: 360 h
In short: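 Lung metastasis model: male Balb/c mice (~20 g, 6/group) given 10^6 GFP-CT-26 cells i.v. with peptide or saline, then daily i.p. dosing Day 1–15. Lungs resected and weighed immediately at sacrifice on Day 16; hyperplastic weight = lung weight minus weight of lungs from non-implanted normal mice.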

[15] = target: Urokinase-type plasminogen activator (Mus musculus) (UniProt P06869); experiment: Inhibition of the intrinsic peri-cellular uPA in mouse CT26 cells assessed as reduction in cell invasion at 33 to 100 uM by Transwell invasion assay relative to control
[16] = target: Urokinase-type plasminogen activator (Mus musculus) (UniProt P06869); experiment: Binding affinity to mouse uPA assessed as dissociation rate constant after 600 secs by SPR assay
CT26 [17] = experiment: Antimetastatic activity against mouse CT26 cells allografted in Balb/c mouse at 11.3 mg/kg, ip administered daily for 15 days by hematoxylin and eosin staining -based assay; format: functional, organism-based
In short: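 Lungs from male Balb/c given 10^6 GFP-CT-26 cells iv, with daily ip dosing on Days 1–15, were harvested on Day 16. Formalin-fixed, paraffin-embedded sections were stained with H&E for histology, with non-implanted lungs as comparison.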

Which inhibition in vivo at 11.3 mg/kg (CT26 [1]) does the source give for `CC[C@H](C)[C@@H]1NC(=O)[C@H](Cc2ccc(O)cc2)NC(=O)[C@H](CCCNC(=N)N)NC(=O)[C@H](CO)NC(=O)[C@H](Cc2ccc(O)cc2)NC(=O)[C@H](C)NC(=O)[C@@H]2CCCN2C(=O)[C@@H](N)CSSC[C@@H](C(=O)O)NC(=O)CNC1=O` (H-CPAYSRYIGC-OH; disulfide 1-10) here?
Its inhibition in vivo at 11.3 mg/kg is 46.5%.

What about the IC50 [2] of the same compound?
Its IC50 is 10.1 nM.

And the inhibition in vivo at 11.3 mg/kg (CT26 [3])?
The inhibition in vivo at 11.3 mg/kg was 50%.

What about the Ki (Plasma kallikrein) of the same compound?
Its Ki is > 25000 nM.

And the Stability [4]?
The Stability was “Stable”.

What about the Kd [5] of the same compound?
Its Kd is 10.6 nM.

And the Ki [6]?
Its Ki is > 25000 nM.

And the Activity (CT26 [7])?
The Activity was “inactive”.

What about the Ki [8] of the same compound?
The Ki was 15.3 nM.

What about the inhibition [9] of the same compound?
The inhibition was 30%.

What about the Ki [10] of the same compound?
Its Ki is 340 nM.

And the inhibition in vivo at 11.3 mg/kg (CT26 [11])?
The inhibition in vivo at 11.3 mg/kg was 49.8%.

What about the Ki [12] of the same compound?
Its Ki is 2100 nM.

And the Ki [13]?
The Ki was > 25000 nM.

What about the inhibition in vivo at 11.3 mg/kg (CT26 [14]) of the same compound?
Its inhibition in vivo at 11.3 mg/kg is 51.7%.

And the inhibition [15]?
Its inhibition is 70 to 80%.

And the K [16]?
The K was 0.00066 s⁻¹.

And the Activity (CT26 [17])?
The Activity was “Active”.
